Reference: PMC2906805 (The open enzyme inhibition journal, 2009)

Molecular target: T1, PMPMEase (EPL, esterase from porcine liver) (Sus scrofa, UniProt Q29550)
T1 sequence (Q29550 19-566): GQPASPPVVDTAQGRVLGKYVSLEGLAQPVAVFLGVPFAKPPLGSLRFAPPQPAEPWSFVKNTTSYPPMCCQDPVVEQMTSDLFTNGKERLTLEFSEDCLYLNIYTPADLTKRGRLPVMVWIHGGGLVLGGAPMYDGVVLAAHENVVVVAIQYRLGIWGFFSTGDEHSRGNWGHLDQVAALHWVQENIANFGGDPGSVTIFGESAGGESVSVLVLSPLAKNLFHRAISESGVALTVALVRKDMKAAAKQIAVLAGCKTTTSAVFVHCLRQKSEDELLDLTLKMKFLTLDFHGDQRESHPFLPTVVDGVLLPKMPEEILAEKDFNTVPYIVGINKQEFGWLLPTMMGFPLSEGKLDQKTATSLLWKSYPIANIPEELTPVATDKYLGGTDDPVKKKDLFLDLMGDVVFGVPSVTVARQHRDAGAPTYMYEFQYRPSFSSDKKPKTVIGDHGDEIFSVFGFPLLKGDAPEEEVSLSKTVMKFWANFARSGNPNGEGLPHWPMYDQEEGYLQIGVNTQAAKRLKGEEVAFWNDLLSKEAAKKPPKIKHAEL
Assay: HPLC product assay with UV detection, Michaelis-Menten fit
Format: biochemical
Procedure, shortened: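 Commercial porcine liver esterase (0.1 to 5 µg per assay, depending on substrate) was incubated with varying concentrations of S-alkylated cysteinyl ester substrates in 100 mM Tris-HCl, pH 7.4, with 5% DMSO at 37°C. Reactions were stopped, and acid products were quantified by reversed-phase HPLC at 260 nm (p-nitrobenzoyl substrates) or 214 nm (others). Base-hydrolysed substrate standards supplied the calibration. Km came from a Michaelis-Menten fit.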

Structure (SMILES)	Km
COC(=O)[C@H](CSC/C=C(\C)CC/C=C(\C)CC/C=C(\C)CCC=C(C)C)NC(=O)c1ccc([N+](=O)[O-])cc1 [L-80, (R)-methyl 3-((2E,6E,10E)-3,7,11,15-tetramethylhexadeca-2,6,10,14-tetraenylthio)-2-(4-nitrobenzamido) propanoate]	15 ± 2.7 µM
COC(=O)CNC(=O)c1ccc([N+](=O)[O-])cc1 [L-102, methyl 2-(4-nitrobenzamido)acetate]	400 ± 115 µM
CCOC(=O)[C@H](CSC/C=C(\C)CC/C=C(\C)CCC=C(C)C)NC(=O)c1ccc([N+](=O)[O-])cc1 [L-76, (R)-ethyl 3-((2E,6E)-3,7,11-trimethyldodeca-2,6,10-trienylthio)-2-(4-nitrobenzamido)propanoate]	11 ± 0.9 µM
COC(=O)[C@H](CSC/C=C(\C)CC/C=C(\C)CCC=C(C)C)NC(=O)CNC(=O)c1ccc([N+](=O)[O-])cc1 [RD-18, N-(4-Nitrobenzoylglycyl)-S-(trans, trans-farnesyl)cysteine methyl ester]	8.4 ± 0.89 µM
CC(C)=CCC/C(C)=C/CC/C(C)=C/CSC[C@H](NC(=O)c1ccc([N+](=O)[O-])cc1)C(=O)OC(C)C [L-75, (R)-isopropyl 3-((2E,6E)-3,7,11-trimethyldodeca-2,6,10-trienylthio)-2-(4-nitrobenzamido)propanoate]	5.9 ± 0.7 µM
COC(=O)[C@H](C)NC(=O)c1ccc([N+](=O)[O-])cc1 [L-111, (S)-methyl 2-(4-nitrobenzamido)propanoate]	300 ± 38 µM
COC(=O)[C@@H](CSC/C=C(\C)CC/C=C(\C)CCC=C(C)C)NC(C)=O [L-69, (S)-methyl 3-((2E,6E)-3,7,11-trimethyldodeca-2,6,10-trienylthio)-2-acetamidopropanoate]	21 ± 4.2 µM

The remaining lines, values ahead:

Km	Structure (SMILES)
40.5 ± 3.7 µM	COC(=O)[C@H](CSCc1ccccc1)NC(=O)c1ccc([N+](=O)[O-])cc1 [L-93, (R)-methyl 2-(4-nitrobenzamido)-3-(benzylthio)propanoate]
29 ± 2.2 µM	COC(=O)[C@H](CSC/C=C(\C)CC/C=C(\C)CCC=C(C)C)NC(=O)c1ccc([N+](=O)[O-])cc1 [RD-PNB, (R)-methyl 3-((2E,6E)-3,7,11-trimethyldodeca-2,6,10-trienylthio)-2-(4-nitrobenzamido)propanoate]
56 ± 9.6 µM	COC(=O)[C@H](CSCC[C@@H](C)CCC=C(C)C)NC(=O)c1ccc([N+](=O)[O-])cc1 [L-83, (R)-methyl 3-((S)-3,7-dimethyloct-6-enylthio)-2-(4-nitrobenzamido)propanoate]
11 ± 0.9 µM	COC(=O)[C@@H](CSC/C=C(\C)CC/C=C(\C)CCC=C(C)C)NC(=O)c1ccc([N+](=O)[O-])cc1 [L-70, (S)-methyl 3-((2E,6E)-3,7,11-trimethyldodeca-2,6,10-trienylthio)-2-(4-nitrobenzamido)propanoate]
505 ± 63 µM	CCSC[C@H](NC(=O)c1ccc([N+](=O)[O-])cc1)C(=O)OC [L-74, (R)-methyl 2-(4-nitrobenzamido)-3-(ethylthio)propanoate]
87 ± 12 µM	COC(=O)[C@H](CSC/C=C(\C)CCC=C(C)C)NC(=O)c1ccc([N+](=O)[O-])cc1 [L-72, (R)-methyl 3-((E)-3,7-dimethylocta-2,6-dienylthio)-2-(4-nitrobenzamido)propanoate]
53 ± 7 µM	COC(=O)[C@H](CSCC[C@H](C)CCC=C(C)C)NC(=O)c1ccc([N+](=O)[O-])cc1 [L-86, (R)-methyl 3-((R)-3,7-dimethyloct-6-enylthio)-2-(4-nitrobenzamido)propanoate]
294 ± 25 µM	COC(=O)[C@H](CSCC=C(C)C)NC(=O)c1ccc([N+](=O)[O-])cc1 [L-77, (R)-methyl 3-(3-methylbut-2-enylthio)-2-(4-nitrobenzamido) propanoate]
960 ± 180 µM	COC(=O)[C@H](CSCCC(C)C)NC(=O)c1ccc([N+](=O)[O-])cc1 [L-81, (R)-methyl 2-(4-nitrobenzamido)-3-(isopentylthio)propanoate]
